# Most compounds without a hit are left out; they make up all but 2.3% or so of the library.
# TRPC4 potent = allosteric potentiators of mouse TRPC4 channel | 0.42% of 310,000 active | HEK293 TRPC4beta/mu-opioid, DAMGO EC20, Fluo-4 Ca2+ flux; stronger effect = higher value | AID 2227 | Q9QUQ5 | B-score at 10 µM;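 active = B-score of calcium response area above 5 SD of library B-scores, with initial fluorescence ratio within 5 SD of library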;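 note: B-score of integrated fluorescence ratio over time as area under calcium response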
# TRPC6 act = activates the mouse TRPC6 cation channel; B-score at 10 µM; HEK293-TRPC6 membrane potential dye fluorescence; stronger effect = higher value; 0.13% of 310,000 active; AID 2550; Q61143;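 active = B-score of the integrated fluorescence ratio above library mean plus 3 SD, and starting fluorescence ratio within library mean plus 5 SD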;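 note: higher score means more depolarization so channel activation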
# Target sequence (Q61143 whole entry, looked up): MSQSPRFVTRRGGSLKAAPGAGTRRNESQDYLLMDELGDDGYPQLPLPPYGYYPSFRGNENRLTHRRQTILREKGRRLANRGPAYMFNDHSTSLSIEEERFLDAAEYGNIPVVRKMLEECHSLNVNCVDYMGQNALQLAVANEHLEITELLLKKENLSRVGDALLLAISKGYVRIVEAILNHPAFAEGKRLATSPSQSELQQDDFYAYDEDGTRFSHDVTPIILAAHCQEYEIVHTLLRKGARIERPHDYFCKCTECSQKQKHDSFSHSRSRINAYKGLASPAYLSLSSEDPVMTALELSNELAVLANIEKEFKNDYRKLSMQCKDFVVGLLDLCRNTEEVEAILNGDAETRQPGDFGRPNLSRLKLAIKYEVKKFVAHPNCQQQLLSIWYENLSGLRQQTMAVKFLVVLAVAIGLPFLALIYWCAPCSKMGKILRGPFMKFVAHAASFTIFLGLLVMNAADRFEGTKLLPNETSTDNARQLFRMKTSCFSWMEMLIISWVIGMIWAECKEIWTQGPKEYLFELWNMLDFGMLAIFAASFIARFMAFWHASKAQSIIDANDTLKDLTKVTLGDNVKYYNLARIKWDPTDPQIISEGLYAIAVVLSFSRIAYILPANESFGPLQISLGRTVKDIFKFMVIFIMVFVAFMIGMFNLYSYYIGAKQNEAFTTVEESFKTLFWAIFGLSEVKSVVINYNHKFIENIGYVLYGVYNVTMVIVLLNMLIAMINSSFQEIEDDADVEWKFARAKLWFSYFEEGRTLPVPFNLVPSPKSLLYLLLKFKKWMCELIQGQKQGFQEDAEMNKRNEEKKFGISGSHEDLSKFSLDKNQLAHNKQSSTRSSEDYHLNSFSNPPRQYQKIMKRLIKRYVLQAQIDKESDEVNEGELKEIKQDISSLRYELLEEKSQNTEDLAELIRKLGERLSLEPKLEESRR
# TRPC4 block = TRPC4 (mouse) channel inhibition | HEK293 TRPC4beta/mu-opioid, DAMGO-evoked Fluo4 calcium flux; stronger effect = lower value | B-score at 10 µM | 0.39% of 300,000 active;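 active = B-score over 3 SD under the library average, no early fluorescence shift, positive overall ratio signal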
#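 Assay system: HEK293 cells with stable TRPC4beta plus mu-opioid receptor expression. Dosing: single dose. Measured by: Fluo4 Ca2+ flux fluorescence. Also added: DAMGO in two steps, submaximal then maximal. Read-out: B score from integrated Fluo4 fluorescence ratio.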
# TRPC4 agonist = TRPC4 (mouse) channel activation; Q9QUQ5; HEK293 TRPC4beta/mu-opioid, Fluo4 calcium fluorescence; stronger effect = higher value; B-score at 10 µM; 0.49% of 310,000 active; AID 2237;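 active = B-score above 5 SD of library B-scores, and initial fluorescence ratio not above library mean plus 5 SD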;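 note: positive B-score marks a calcium rise read as TRPC4 activation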
#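 Test system: HEK293 cells stably co-expressing mouse TRPC4beta and mu-opioid receptor | Schedule: Fluo4 dye loading 45 min at room temperature, 110 s recording | Measured by: Kinetic Fluo4 calcium fluorescence, 5 s baseline at 1 Hz | Evaluation: B score of integrated ratio | Controls: Buffer (low) and maximal DAMGO (high)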
# TRPC6 inhibitor = blocks the mouse TRPC6 cation channel. B-score at 10 µM. HEK293-TRPC6, membrane potential dye, ACh-evoked depolarization; stronger effect = lower value. 1.1% of 310,000 active. Q61143;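 active = B-score under library mean minus 3 SD, initial fluorescence not abnormally high, positive integrated signal ratio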;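 note: B-score derived from integrated fluorescence ratio over the kinetic read; more negative B-score means stronger inhibition of depolarization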
# TRPC4 sel inh 2 = second check of whether TRPC6 inhibitors also affect mouse TRPC4 | 42% of 920 active | AID 2776 | inhibition, % at 10 µM | shares compounds with TRPC6 inhibitor | HEK293 TRPC4/MOR, membrane potential dye fluorescence; channel activated by saturating DAMGO dose;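 active = compounds whose fluorescence signal differed from control wells by over 3 SD, either direction, in both duplicate plates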
# TRPC4 spec = selectivity of TRPC6 inhibitors: effect on mouse TRPC4 | 61% of 920 active | shares compounds with TRPC6 inhibitor | HEK293 TRPC4/mu-opioid, membrane potential fluorescence | activity change, negative = inhibition, % at 10 µM;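 active = rise or fall in signal beyond 3 SD of buffer-only wells in both replicate plates, either sign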;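 note: integrated kinetic ratio of fluorescence range over baseline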
# HEK293 MPD ctr 2-1 = second check of TRPC6 inhibitor effects in parental HEK293 cells; AID 2779; shares compounds with TRPC6 inhibitor; 31% of 920 active; parental HEK293 membrane potential dye fluorescence; maximal acetylcholine challenge after compound addition; signal change vs control, % at 10 µM;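 active = membrane potential signal moving either way by over 3 SD of the maximum-effect control, in both duplicate plates, meaning non-specific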
# HEK293 MPD ctr-1 = counter-screen for TRPC6 inhibitors: effect in parental HEK293 cells; AID 2780; parental HEK293 membrane potential dye fluorescence; 60% of 920 active; shares compounds with TRPC6 inhibitor; membrane potential signal change, % at 10 µM;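 active = membrane potential signal shifting up or down by more than 3 SD of buffer-only wells, on both duplicate plates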
# HEK293 MPD ctr-2 = checks TRPC6 modulator effects in parental HEK293 cells; shares compounds with TRPC6 inhibitor; membrane potential dye fluorescence; membrane potential signal change, % at 10 µM; 51% of 2,400 active;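 active = membrane potential signal moves up or down beyond 5 SD from buffer-only wells, on both duplicate plates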
# HEK293 MPD ctr 2-2 = second counter-screen for TRPC6 modulators: effect in parental HEK293 cells; inhibition, % at 10 µM; 14% of 2,400 active; shares compounds with TRPC6 inhibitor; AID 488926; membrane potential dye fluorescence; after compound, maximal acetylcholine stimulation;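 active = membrane potential signal drops by more than 5 SD from the mean control signal, in both duplicate plates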;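 note: plate controls were acetylcholine ECmax control wells for no effect and buffer only wells for full effect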
# TRPC4 ctr mod = selectivity of TRPC6 modulators against mouse TRPC4; shares compounds with TRPC6 inhibitor; HEK293 TRPC4/mu-opioid, membrane potential fluorescence; percent change from control (negative = decrease, positive = increase), % at 10 µM; 69% of 2,400 active;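 active = membrane potential signal moved up or down beyond 5 SD of buffer control wells, in both duplicate plates, actives on both sides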;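 note: plate controls were assay buffer wells for no effect and DAMGO maximal-effect wells for full effect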
# TRPC4/MOR inh 2 = second selectivity test of TRPC6 modulators against mouse TRPC4; inhibition, % at 10 µM; shares compounds with TRPC6 inhibitor; 55% of 2,400 active; AID 488928; HEK293 TRPC4/mu-opioid, membrane potential dye fluorescence; stimulated with maximal-effect DAMGO;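 active = drop in membrane potential signal beyond 5 SD of the control wells in both duplicate plates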;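 note: TRPC4 counter screen for TRPC6 hits run under conditions tuned for TRPC6 not TRPC4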
# TRPC6 inh conf = confirmation of mouse TRPC6 inhibitors; shares compounds with TRPC6 inhibitor; HEK293-TRPC6, membrane potential dye, ACh-evoked depolarization; inhibition, % at 10 µM; 43% of 3,300 active; AID 488960;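 active = fluorescence ratio falls more than 5 SD below the full-stimulation control mean, in both duplicate runs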;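 note: integrated fluorescence ratio of peak minus minimum over baseline after agonist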
# TRPC6 act confirm = confirmation of mouse TRPC6 activators | activation, % at 10 µM | HEK293-TRPC6 membrane potential dye fluorescence, FDSS | AID 488961 | 11% of 2,800 active | shares compounds with TRPC6 inhibitor;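 active = ratio signal rise beyond 5 SD above unstimulated control wells' mean, seen in both duplicate runs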;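 note: plate controls were buffer EC0 wells for no effect and acetylcholine ECmax response for full effect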
# The depositor's hits bear a star; i = inactive; nt = no result shown.
SMILES,TRPC4 potent,TRPC6 act,TRPC4 block,TRPC4 agonist,TRPC6 inhibitor,HEK293 MPD ctr-2,HEK293 MPD ctr 2-2,TRPC4 ctr mod,TRPC4/MOR inh 2,TRPC6 inh conf,TRPC6 act confirm,others
C/C(=N\NC(=O)c1ccccc1O)C1C(=O)c2ccccc2C1=O,i,i,i,i,-5.47*,i,i,-16.5%*,i,i,i,
CCOC(=O)C1CCCN(C(=O)c2cc(CN3C(=O)c4ccccc4C3=O)ccc2OC)C1 (stereo not given),i,i,i,i,i,nt,nt,nt,nt,nt,nt,
COCCNc1ccc(-c2nn(C)c(=O)c3ccccc23)cc1[N+](=O)[O-],i,i,i,i,i,nt,nt,nt,nt,nt,nt,
Cc1ccc(OS(=O)(=O)c2c(C)nn(C)c2Cl)c(C)c1,i,i,i,i,-6.52*,i,i,i,i,72.5%*,i,
CCNC(=S)N1CCN(S(=O)(=O)c2ccc(C)c(C)c2)CC1,i,i,i,i,-5.43*,i,i,i,i,i,nt,
COc1ccc2c(c1)c(C(O)CN1CCC(Cc3ccccc3)CC1)c(C)n2C (stereo not given),i,i,i,i,-11.5*,nt,nt,nt,nt,77.8%*,i,TRPC4 sel inh 2=26.0%*;TRPC4 spec=-12.6%*;HEK293 MPD ctr 2-1=i;HEK293 MPD ctr-1=-221.0%*
Cc1ccc2nc(C)c3c(c2c1)SCC3,i,i,i,i,-5.16*,-170.0%*,i,-36.5%*,37.5%*,i,i,
CN(C)CCCN(C(=O)c1cc(Cl)sc1Cl)c1nc2cc3c(cc2s1)OCO3,i,i,i,i,-5.07*,i,55.0%*,i,91.0%*,61.0%*,i,
CCOC(=O)C1CCCN(C(=O)c2ccc(C)c([N+](=O)[O-])c2)C1 (stereo not given),i,i,i,i,-5.78*,i,64.0%*,i,i,54.5%*,i,
CCOc1cc(C=O)ccc1OCCn1c([N+](=O)[O-])cnc1C,i,i,i,i,i,nt,nt,nt,nt,nt,nt,
Cc1cc(N2CCN(c3nc(-c4ccccc4)cs3)CC2)c2ccccc2n1,i,i,i,i,i,nt,nt,nt,nt,nt,nt,
Cc1ccccc1NC(=O)Cc1nnc(SCC(=O)NC2=NCCS2)n1C,i,i,i,i,i,nt,nt,nt,nt,nt,nt,
OCCNCc1cc(Br)ccc1OCc1ccc(Cl)cc1,i,i,i,i,-5.65*,101.5%*,i,17.0%*,89.0%*,45.0%*,nt,
CC(C)Cc1nnc(NC(=O)CN2C(=O)NC3(CCCC3)C2=O)s1,i,i,i,i,i,nt,nt,nt,nt,nt,nt,
COc1ccc(CN2CCC(C(=O)Nc3ccc(Oc4cccnc4)cc3)CC2)c(C)c1C,i,i,i,i,i,nt,nt,nt,nt,nt,nt,
COc1ccc(/C=C(/C(=O)c2ccc(Cl)cc2Cl)n2cncn2)cc1,i,i,i,i,i,nt,nt,nt,nt,nt,nt,
CCCc1cc(=O)oc2c(C)c(OCC(=O)NCCCn3ccnc3)ccc12,i,i,i,i,-5.76*,-135.5%*,i,-19.5%*,i,i,i,
COc1ccc(S(=O)(=O)Nc2noc3ccccc23)cc1,i,i,i,i,-6.69*,nt,nt,nt,nt,i,i,TRPC4 sel inh 2=i;TRPC4 spec=i;HEK293 MPD ctr 2-1=i;HEK293 MPD ctr-1=i
CCOC(=O)c1c(NC(=O)C2CCCO2)sc(C)c1C (stereo not given),i,i,i,i,i,nt,nt,nt,nt,nt,nt,
O=C(NCC1CCCO1)[C@@H]1CSC2c3ccccc3C(=O)N21 (stereo not given in full),i,i,i,i,-5.39*,i,i,i,i,i,i,
Cc1nc(N2CCN(C(=O)c3cccs3)CC2)c2c3c(sc2n1)CCCC3,i,i,i,i,i,nt,nt,nt,nt,nt,nt,
Cc1c(Cl)c([N+](=O)[O-])nn1CCCC(=O)Nc1c(C)n(C)n(-c2ccccc2)c1=O,i,i,i,i,-6.52*,i,i,i,i,i,i,
COC(=O)c1sc2nc(CN3CCN(c4ccc(OC)cc4)CC3)[nH]c(=O)c2c1C,i,i,i,i,i,nt,nt,nt,nt,nt,nt,
CC(C)CCN(C(=O)CCSc1ccc(F)cc1)c1c(N)n(Cc2ccccc2)c(=O)[nH]c1=O,i,i,i,i,i,nt,nt,nt,nt,nt,nt,
COc1cc(CCC(=O)OCC(=O)N(CCC#N)c2ccccc2)cc(OC)c1OC,i,i,i,i,-5.37*,i,i,i,i,i,i,
SMILES,TRPC4 potent,TRPC6 act,TRPC4 block,TRPC4 agonist,TRPC6 inhibitor,HEK293 MPD ctr-2,HEK293 MPD ctr 2-2,TRPC4 ctr mod,TRPC4/MOR inh 2,TRPC6 inh conf,TRPC6 act confirm,others
COc1ccc2[nH]c(=O)c(-c3nnn(-c4ccc(Cl)c(Cl)c4)n3)cc2c1,i,i,i,i,i,nt,nt,nt,nt,nt,nt,
COc1ccc(N2CCN(C(=O)CN(Cc3ccc(Cl)cc3)S(C)(=O)=O)CC2)cc1,i,i,i,i,i,nt,nt,nt,nt,nt,nt,
COc1ccc(NC(=O)C(NC(=O)c2ccc(C)cc2)c2ccccc2)cc1 (stereo not given),i,i,i,i,i,nt,nt,nt,nt,nt,nt,
CN(C)CCNC(=O)c1sc2nc(-c3ccccc3)cc(C(F)(F)F)c2c1N,i,15.7*,i,83*,i,311.5%*,i,57.0%*,45.0%*,nt,143.5%*,
COc1ccc(OC)c(NC(=O)C2CCCN(S(C)(=O)=O)C2)c1 (stereo not given),i,i,i,i,i,nt,nt,nt,nt,nt,nt,
CCCc1cc(C(=O)Cc2ccc(F)cc2)c(O)cc1O,i,i,i,i,i,nt,nt,nt,nt,nt,nt,

# Source: PubChem (Johns Hopkins Ion Channel Center)
